Compound in data set [1]: C=C(F)c1sc(CNCCCNc2cc(=O)c3ccccc3[nH]2)c(C)c1Br
The data set is described as follows: Ratio of Kcat to Km for Staphylococcus aureus MetRS G223C mutant in presence of methionine. In short, it runs like this: (§1)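 Purified recombinant S. aureus MetRS (30 nM) was assayed by ATP:PPi exchange at 30°C in Tris pH 8.0 with Mg acetate, KCl and DTT. [32P]PPi was matched to ATP, and ATP or methionine was varied. Time points from 1 to 10 min were quenched with EDTA, separated by PEI-cellulose TLC and read by phosphorimager. Initial rates were fitted to Michaelis-Menten.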

Compound in data set [2]: C=C(F)c1sc(CNCCCNc2cc(=O)c3ccccc3[nH]2)c(C)c1Br
Nature of the data set: Ratio of Kcat to Km for Staphylococcus aureus MetRS G223C mutant in presence of tRNA. In short, it runs like this: (§2)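 Purified recombinant S. aureus MetRS was assayed by tRNA aminoacylation at 30°C for 1 to 7.5 min to obtain initial rates. Buffer was Tris pH 8.0 with Mg acetate, 2.5 mM ATP, KCl, DTT, BSA, [3H]methionine and crude E. coli tRNA. Reactions were EDTA-stopped, and charged tRNA was read by scintillation proximity with polylysine beads at pH 2.0.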

Compound in data set [3]: C=C(F)c1sc(CNCCCNc2cc(=O)c3ccccc3[nH]2)c(C)c1Br
Nature of the data set: Ratio of Kcat to Km for Staphylococcus aureus MetRS G223C mutant in presence of ATP. In outline:
as §1

Compound in data set [4]: C=C(F)c1sc(CNCCCNc2cc(=O)c3ccccc3[nH]2)c(C)c1Br
Nature of the data set: Activity of Staphylococcus aureus MetRS G223C mutant by ATP:PPi exchange assay in presence of ATP. In short, it runs like this: (§3)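 Purified S. aureus MetRS (wild type or mutant; E. coli-expressed, ammonium sulfate cut, anion exchange) at 30 nM. ATP:PPi exchange at 30°C in 100 mM Tris-HCl pH 8.0, 5–10 mM Mg acetate, 80 mM KCl, 2.5 mM DTT, [32P]PPi plus cold PPi equal to ATP. Quenched with EDTA over 1–10 min, PEI-cellulose TLC, phosphorimager. Initial velocities versus varied ATP or methionine fit to Michaelis-Menten.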

Compound in data set [5]: C=C(F)c1sc(CNCCCNc2cc(=O)c3ccccc3[nH]2)c(C)c1Br
The data set is described as follows: Activity of Staphylococcus aureus MetRS G223C mutant by ATP:PPi exchange assay in presence of methionine. In outline:
as §3

Compound in data set [6]: C=C(F)c1sc(CNCCCNc2cc(=O)c3ccccc3[nH]2)c(C)c1Br
Nature of the data set: Activity of streptococcus aureus MetRS G223C mutant by scintillation proximity assay in presence of tRNA. To be noted: Staphylococcus aureus. (In a scintillation proximity assay essentially only radioactivity close to the scintillant gives light.)

Compound in data set [7]: C=C(F)c1sc(CNCCCNc2cc(=O)c3ccccc3[nH]2)c(C)c1Br
The data set is described as follows: Ratio of Kcat to Km for Staphylococcus aureus MetRS A247E mutant in presence of ATP. In outline:
as §1

Compound in data set [8]: C=C(F)c1sc(CNCCCNc2cc(=O)c3ccccc3[nH]2)c(C)c1Br
The data set is described as follows: Activity of streptococcus aureus MetRS A247E mutant by scintillation proximity assay in presence of tRNA. To be noted: Staphylococcus aureus.

Compound in data set [9]: C=C(F)c1sc(CNCCCNc2cc(=O)c3ccccc3[nH]2)c(C)c1Br
The data set is described as follows: Activity of Staphylococcus aureus MetRS A247E mutant by ATP:PPi exchange assay in presence of ATP. In outline:
as §3

Compound in data set [10]: C=C(F)c1sc(CNCCCNc2cc(=O)c3ccccc3[nH]2)c(C)c1Br
Nature of the data set: Ratio of Kcat to Km for Staphylococcus aureus MetRS A247E mutant in presence of tRNA. In short, it runs like this: as §2

Compound in data set [11]: C=C(F)c1sc(CNCCCNc2cc(=O)c3ccccc3[nH]2)c(C)c1Br
The data set is described as follows: Ratio of Kcat to Km for Staphylococcus aureus MetRS A247E mutant in presence of methionine. In outline: as §1

Compound in data set [12]: C=C(F)c1sc(CNCCCNc2cc(=O)c3ccccc3[nH]2)c(C)c1Br
Nature of the data set: Activity of Staphylococcus aureus MetRS A247E mutant by ATP:PPi exchange assay in presence of methionine. In outline:
as §3

Compound in data set [13]: C=C(F)c1sc(CNCCCNc2cc(=O)c3ccccc3[nH]2)c(C)c1Br
The data set is described as follows: Ratio of Kcat to Km for Staphylococcus aureus MetRS V108M mutant in presence of ATP. In outline:
as §1

Compound in data set [14]: C=C(F)c1sc(CNCCCNc2cc(=O)c3ccccc3[nH]2)c(C)c1Br
The data set is described as follows: Activity of Staphylococcus aureus MetRS V108M mutant by ATP:PPi exchange assay in presence of ATP. In outline: as §3

Compound in data set [15]: C=C(F)c1sc(CNCCCNc2cc(=O)c3ccccc3[nH]2)c(C)c1Br
Nature of the data set: Ratio of Kcat to Km for Staphylococcus aureus MetRS V108M mutant in presence of tRNA. In short, it runs like this:
as §2

Compound in data set [16]: C=C(F)c1sc(CNCCCNc2cc(=O)c3ccccc3[nH]2)c(C)c1Br
Nature of the data set: Activity of Staphylococcus aureus MetRS V108M mutant by ATP:PPi exchange assay in presence of methionine. In short, it runs like this:
as §3

Compound in data set [17]: C=C(F)c1sc(CNCCCNc2cc(=O)c3ccccc3[nH]2)c(C)c1Br
The data set is described as follows: Ratio of Kcat to Km for Staphylococcus aureus MetRS V108M mutant in presence of methionine. In short, it runs like this: as §1

Compound in data set [18]: C=C(F)c1sc(CNCCCNc2cc(=O)c3ccccc3[nH]2)c(C)c1Br
Nature of the data set: Activity of streptococcus aureus MetRS V108M mutant by scintillation proximity assay in presence of tRNA. Particulars: Staphylococcus aureus.

The values that follow come from ChEMBL document CHEMBL1629614, “Inhibition of methionyl-tRNA synthetase by REP8839 and effects of resistance mutations on enzyme activity” (Antimicrob Agents Chemother, 2009).

B1: Methionine--tRNA ligase (Staphylococcus aureus subsp. aureus MW2), Q8NY00 G223C (protein)
chain: MAKETFYITTPIYYPSGNLHIGHAYSTVAGDVIARYKRMQGYDVRYLTGTDEHGQKIQEKAQKAGKTEIEYLDEMIAGIKQLWAKLEISNDDFIRTTEERHKHVVEQVFERLLKQGDIYLGEYEGWYSVPDETYYTESQLVDPQYENGKIIGGKSPDSGHEVELVKEESYFFNISKYTDRLLEFYDQNPDFIQPPSRKNEMINNFIKPGLADLAVSRTSFNWCVHVPSNPKHVVYVWIDALVNYISALGYLSDDESLFNKYWPADIHLMAKEIVRFHSIIWPILLMALDLPLPKKVFAHGWILMKDGKMSKSKGNVVDPNILIDRYGLDATRYYLMRELPFGSDGVFTPEAFVERTNFDLANDLGNLVNRTISMVNKYFDGELPAYQGPLHELDEEMEAMALETVKSYTESMESLQFSVALSTVWKFISRTNKYIDETTPWVLAKDDSQKDMLGNVMAHLVENIRYAAVLLRPFLTHAPKEIFEQLNINNPQFMEFSSLEQYGVLTESIMVTGQPKPIFPRLDSEAEIAYIKESMQPPATEEEKEEIPSKPQIDIKDFDKVEIKAATIINAEHVKKSDKLLKIQVDLDSEQRQIVSGIAKFYTPDDIIGKKVAVVTNLKPAKLMGQKSEGMILSAEKDGVLTLVSLPSAIPNGAVIK
As to B1, the kcat/Km in data set [1] was 10000 M⁻¹ s⁻¹; in data set [2], 15000 M⁻¹ s⁻¹; in [3] it was 13000 M⁻¹ s⁻¹. Moreover, the Michaelis-Menten constant (Km) in [4] was determined as 750 µM; in data set [5], 680 µM; in data set [6], 2.5 µM. For the same protein, the kcat in data set [5] was 10 s⁻¹; in [6], 0.037 s⁻¹.

B2: Methionine--tRNA ligase (Staphylococcus aureus subsp. aureus MW2), Q8NY00 A247E (protein)
chain: MAKETFYITTPIYYPSGNLHIGHAYSTVAGDVIARYKRMQGYDVRYLTGTDEHGQKIQEKAQKAGKTEIEYLDEMIAGIKQLWAKLEISNDDFIRTTEERHKHVVEQVFERLLKQGDIYLGEYEGWYSVPDETYYTESQLVDPQYENGKIIGGKSPDSGHEVELVKEESYFFNISKYTDRLLEFYDQNPDFIQPPSRKNEMINNFIKPGLADLAVSRTSFNWGVHVPSNPKHVVYVWIDALVNYISELGYLSDDESLFNKYWPADIHLMAKEIVRFHSIIWPILLMALDLPLPKKVFAHGWILMKDGKMSKSKGNVVDPNILIDRYGLDATRYYLMRELPFGSDGVFTPEAFVERTNFDLANDLGNLVNRTISMVNKYFDGELPAYQGPLHELDEEMEAMALETVKSYTESMESLQFSVALSTVWKFISRTNKYIDETTPWVLAKDDSQKDMLGNVMAHLVENIRYAAVLLRPFLTHAPKEIFEQLNINNPQFMEFSSLEQYGVLTESIMVTGQPKPIFPRLDSEAEIAYIKESMQPPATEEEKEEIPSKPQIDIKDFDKVEIKAATIINAEHVKKSDKLLKIQVDLDSEQRQIVSGIAKFYTPDDIIGKKVAVVTNLKPAKLMGQKSEGMILSAEKDGVLTLVSLPSAIPNGAVIK
Consider B2, for which the values for the catalytic efficiency (kcat/Km) in data set [7], in data set [10] and in data set [11] were 10000 M⁻¹ s⁻¹, 44000 M⁻¹ s⁻¹ and 50000 M⁻¹ s⁻¹, respectively. Moreover, the Km amounted to 1.3 µM in data set [8], 1140 µM in data set [9] and 220 µM in data set [12]. Further, the kcat in data set [8] worked out at 0.057 s⁻¹; in data set [12], 11 s⁻¹.

B3: Methionine--tRNA ligase (Staphylococcus aureus subsp. aureus MW2), Q8NY00 V108M (protein)
chain: MAKETFYITTPIYYPSGNLHIGHAYSTVAGDVIARYKRMQGYDVRYLTGTDEHGQKIQEKAQKAGKTEIEYLDEMIAGIKQLWAKLEISNDDFIRTTEERHKHVVEQMFERLLKQGDIYLGEYEGWYSVPDETYYTESQLVDPQYENGKIIGGKSPDSGHEVELVKEESYFFNISKYTDRLLEFYDQNPDFIQPPSRKNEMINNFIKPGLADLAVSRTSFNWGVHVPSNPKHVVYVWIDALVNYISALGYLSDDESLFNKYWPADIHLMAKEIVRFHSIIWPILLMALDLPLPKKVFAHGWILMKDGKMSKSKGNVVDPNILIDRYGLDATRYYLMRELPFGSDGVFTPEAFVERTNFDLANDLGNLVNRTISMVNKYFDGELPAYQGPLHELDEEMEAMALETVKSYTESMESLQFSVALSTVWKFISRTNKYIDETTPWVLAKDDSQKDMLGNVMAHLVENIRYAAVLLRPFLTHAPKEIFEQLNINNPQFMEFSSLEQYGVLTESIMVTGQPKPIFPRLDSEAEIAYIKESMQPPATEEEKEEIPSKPQIDIKDFDKVEIKAATIINAEHVKKSDKLLKIQVDLDSEQRQIVSGIAKFYTPDDIIGKKVAVVTNLKPAKLMGQKSEGMILSAEKDGVLTLVSLPSAIPNGAVIK
For the protein B3, the kcat/Km was 23000 M⁻¹ s⁻¹ in data set [13], 230000 M⁻¹ s⁻¹ in [15] and 110000 M⁻¹ s⁻¹ in data set [17]. Further, the Km is 650 µM in data set [14], 140 µM in data set [16] and 3.2 µM in data set [18]. Also, the results for the kcat in data set [16] and in data set [18] were 15 s⁻¹ and 0.74 s⁻¹, respectively.

As a reminder, the kcat/Km is the turnover number divided by the Michaelis constant. For orientation: Km means the substrate concentration at which the rate is half of its maximum. The kcat is the maximal rate divided by the concentration of active sites.
